pEC50, pIC50: −log10 of the molar value. Values after ≈ are worked out from the molar mass of the structure shown. Each block holds one compound with its values, some of them ahead of it.
Key:
MT4 [1] = test: In vitro for cytotoxicity in MT-4 lymphocytes in the absence of HIV infection.; format: functional; settings: Homo sapiens
In short: (§1)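 Uninfected MT-4 lymphocytes were cultured with compound. CC50 is the concentration at which 50% of cells remain viable.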

[2] = Estimated solubility (buffer pH 7.4); format: ADME; settings: read-out: S
In short: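 Solubility was estimated in pH 7.4 phosphate buffer.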

[3] = t1/2 in rats after IV dose (5 mg/kg); format: ADME, organism-based; settings: rat, in vivo
In short: (§2)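 Rats in groups of eight: four dosed 5 mg/kg intravenously, four 10 mg/kg orally. Dosing solutions were 5 mg/mL in 20% ethanol/5% glucose in water with 2 molar equiv HCl (1 equiv HCl or 2 equiv methanesulfonic acid for some). Terminal t1/2 from the IV arm (n = 4). Cmax was the peak plasma level after oral dosing (n = 4). Bioavailability was AUCoral/2 × AUCiv over 0-6 h.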

[4] = test system: Human immunodeficiency virus 1; test: In vitro for inhibition of cytopathic effect of HIV-1 3B in MT-4 lymphocytes.; format: functional, organism-based
In short: (§3)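 MT-4 lymphocytes were infected with HIV-1 3B at an MOI of either 0.001 or 0.032 tissue culture infective dose per cell. EC50 is the concentration preventing 50% of viral cytopathic effect, from a single triplicate assay. No effect means no activity up to 100 μM or up to the cytotoxic concentration.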

[5] = target: Human immunodeficiency virus type 1 protease (Human immunodeficiency virus 1, UniProt Q72874); test: Inhibition of purified recombinant HIV-1 protease in a fluorogenic assay
In short: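 Purified recombinant HIV-1 protease, with cleavage of the fluorogenic substrate DABCYL-[…]-Pro-Ile-Val-Gln-EDANS as read-out. Value is the inhibitor concentration giving 50% inhibition of protease activity.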

[6] = % bioavailability in rat after oral dose (10 mg/kg) 0 - 6 h.; format: ADME, organism-based; settings: in vivo; in short: as §2
[7] = Cmax in plasma after oral dose (10 mg/kg); format: ADME, organism-based; parameters: dose 10 mg/kg, route oral; in short: as §2
[8] = test system: Human immunodeficiency virus 1; test: Compound was tested in vitro for inhibition of cytopathic effect of HIV-1 3B in MT-4 lymphocytes; format: functional, organism-based; in short: as §3
[9] = In vitro for cytotoxicity in MT-4 lymphocytes in the absence of HIV infection; format: cell-based, MT4; settings: human; in short: as §1
MT4 [10] = test: Compound was tested in vitro for inhibition of cytopathic effect of HIV-1 3B in MT-4 lymphocytes; No effect; format: functional, cell-based, Homo sapiens; in short: as §3
[11] = Cmax in rat plasma after oral dose (10 mg/kg); format: ADME, organism-based; parameters: dose 10 mg/kg, route oral; in short: as §2

Structure (SMILES): CC(C)[C@H](NC(=O)OCc1ccccn1)C(=O)N[C@@H](Cc1ccccc1)C(O)[C@H](Cc1ccccc1)NC(=O)[C@H](NC(=O)OCc1ccccn1)C(C)C (stereo partly specified)
- CC50 (MT4 [1]): 57 µM
- solubility [2]: 51 µg/mL (≈ 69 µM)
- half-life [3]: 1.9 h
- pEC50 [4]: 5.35
- pIC50 [5]: 8.32
- bioavailability [6]: 19%
- Cmax [7]: 1600 nM

Structure (SMILES): CC(C)[C@H](NC(=O)OCc1cccnc1)C(=O)N[C@@H](Cc1ccccc1)C(O)[C@H](Cc1ccccc1)NC(=O)[C@H](NC(=O)OCc1cccnc1)C(C)C (stereo partly specified)
- CC50 (MT4 [1]): 62 µM
- solubility [2]: 18 µg/mL (≈ 24.4 µM)
- half-life [3]: 0.31 h
- pEC50 [4]: 5.20
- pIC50 [5]: 8.17
- bioavailability [6]: 2.1%
- Cmax [7]: 220 nM

Structure (SMILES): CC(C)[C@H](NC(=O)OCc1ccncc1)C(=O)N[C@@H](Cc1ccccc1)[C@@H](O)[C@H](Cc1ccccc1)NC(=O)[C@H](NC(=O)OCc1ccccc1)C(C)C
- solubility [2]: 0.8 µg/mL (≈ 1.08 µM)
- pEC50 [8]: 5.00
- CC50 [9]: > 100 µM
- pIC50 [5]: 8.15

Structure (SMILES): CC(C)[C@H](NC(=O)OCCN1CCCC1)C(=O)N[C@@H](Cc1ccccc1)[C@@H](O)[C@H](Cc1ccccc1)NC(=O)[C@H](NC(=O)OCc1ccccc1)C(C)C
- EC50 (MT4 [10]): Not Active
- solubility [2]: 19 µg/mL (≈ 25.5 µM)
- CC50 [9]: 21 µM
- pIC50 [5]: 7.85

Structure (SMILES): CC(C)[C@H](NS(=O)(=O)CCc1ccncc1)C(=O)N[C@@H](Cc1ccccc1)[C@@H](O)[C@@H](O)[C@H](Cc1ccccc1)NC(=O)[C@H](NS(=O)(=O)CCc1ccncc1)C(C)C
- solubility [2]: 5.6 µg/mL (≈ 6.69 µM)
- pEC50 [8]: 4.77
- CC50 [9]: > 100 µM
- pIC50 [5]: 8.24

Structure (SMILES): CC(C)[C@H](NC(=O)OCC1CCCN(C)C1)C(=O)N[C@@H](Cc1ccccc1)[C@@H](O)[C@H](Cc1ccccc1)NC(=O)[C@H](NC(=O)OCc1ccccc1)C(C)C (stereo partly specified)
- EC50 (MT4 [10]): Not Active
- solubility [2]: 31 µg/mL (≈ 40.9 µM)
- CC50 [9]: 17 µM
- pIC50 [5]: 7.89

Structure (SMILES): CC(C)[C@H](NC(=O)OCc1ccncc1)C(=O)N[C@@H](Cc1ccccc1)C(O)[C@H](Cc1ccccc1)NC(=O)[C@H](NC(=O)OCc1ccncc1)C(C)C (stereo partly specified)
- solubility [2]: 7.8 µg/mL (≈ 10.6 µM)
- pEC50 [8]: 5.00
- half-life [3]: 0.57 h
- CC50 [9]: > 100 µM
- Cmax [11]: 200 nM
- pIC50 [5]: 7.59
- bioavailability [6]: 0.9%

Structure (SMILES): CC(C)[C@H](NC(=O)N(C)Cc1ccccn1)C(=O)N[C@@H](Cc1ccccc1)C(O)[C@H](Cc1ccccc1)NC(=O)[C@H](NC(=O)N(C)Cc1ccccn1)C(C)C (stereo partly specified)
- CC50 (MT4 [1]): > 100 µM
- solubility [2]: 167 µg/mL (≈ 218 µM)
- half-life [3]: 0.45 h
- pEC50 [4]: 4.60
- pIC50 [5]: 7.37
- bioavailability [6]: 11%
- Cmax [7]: 1500 nM

Structure (SMILES): CC(C)[C@H](NS(=O)(=O)N(C)Cc1ccccn1)C(=O)N[C@@H](Cc1ccccc1)[C@@H](O)[C@@H](O)[C@H](Cc1ccccc1)NC(=O)[C@H](NS(=O)(=O)N(C)Cc1ccccn1)C(C)C
- EC50 (MT4 [10]): Not Active
- solubility [2]: 23 µg/mL (≈ 26.5 µM)
- CC50 [9]: 52 µM
- pIC50 [5]: 6.62

- solubility [2]: 184 µg/mL (≈ 220 µM)
- pEC50 [8]: 5.64
- pIC50 [5]: > 9.00
Structure (SMILES): CC(C)[C@H](NC(=O)N(C)Cc1csc(N)n1)C(=O)N[C@@H](Cc1ccccc1)[C@@H](O)[C@H](O)[C@H](Cc1ccccc1)NC(=O)[C@H](NC(=O)N(C)Cc1csc(N)n1)C(C)C
- CC50 [9]: > 100 µM

Structure (SMILES): CC(C)[C@H](NC(=O)N(C)Cc1cccnc1)C(=O)N[C@@H](Cc1ccccc1)[C@H](O)[C@H](O)[C@H](Cc1ccccc1)NC(=O)[C@H](NC(=O)N(C)Cc1cccnc1)C(C)C
- CC50 (MT4 [1]): > 100 µM
- solubility [2]: 91 µg/mL (≈ 114 µM)
- half-life [3]: 1.3 h
- pEC50 [4]: 5.85
- pIC50 [5]: > 9.00
- bioavailability [6]: 17%
- Cmax [7]: 520 nM

Structure (SMILES): CC(C)[C@H](NS(=O)(=O)N(C)Cc1ccccn1)C(=O)N[C@@H](Cc1ccccc1)C(O)[C@H](Cc1ccccc1)NC(=O)[C@H](NS(=O)(=O)N(C)Cc1ccccn1)C(C)C (stereo partly specified)
- EC50 (MT4 [10]): Not Active
- solubility [2]: 11 µg/mL (≈ 13.1 µM)
- half-life [3]: 1.4 h
- CC50 [9]: 32 µM
- Cmax [11]: 2100 nM
- pIC50 [5]: 5.89
- bioavailability [6]: 21%

Structure (SMILES): CC(C)[C@H](NS(=O)(=O)N(C)Cc1ccccn1)C(=O)N[C@@H](Cc1ccccc1)[C@H](O)[C@H](O)[C@H](Cc1ccccc1)NC(=O)[C@H](NS(=O)(=O)N(C)Cc1ccccn1)C(C)C
- solubility [2]: 40 µg/mL (≈ 46.1 µM)
- half-life [3]: 1.5 h
- pEC50 [4]: 4.37
- CC50 [9]: 65 µM
- Cmax [11]: 1160 nM
- pIC50 [5]: 7.42
- bioavailability [6]: 11%

Structure (SMILES): CC(C)[C@H](NS(=O)(=O)N(C)Cc1ccccn1)C(=O)N[C@@H](Cc1ccccc1)[C@@H](O)[C@H](O)[C@H](Cc1ccccc1)NC(=O)[C@H](NS(=O)(=O)N(C)Cc1ccccn1)C(C)C
- EC50 (MT4 [10]): Not Active
- solubility [2]: 30 µg/mL (≈ 34.6 µM)
- CC50 [9]: 56 µM
- pIC50 [5]: 7.15

Structure (SMILES): CC(C)[C@H](NC(=O)OCCN1CCOCC1)C(=O)N[C@@H](Cc1ccccc1)[C@@H](O)[C@@H](O)[C@H](Cc1ccccc1)NC(=O)[C@H](NC(=O)OCCN1CCOCC1)C(C)C
- solubility [2]: 132 µg/mL (≈ 162 µM)
- pEC50 [8]: 4.85
- CC50 [9]: > 100 µM
- pIC50 [5]: 7.70

Structure (SMILES): CC(C)[C@H](NC(=O)N1CCN(C)CC1)C(=O)N[C@@H](Cc1ccccc1)[C@@H](O)[C@H](Cc1ccccc1)NC(=O)[C@H](NC(=O)OCc1ccccc1)C(C)C
- EC50 (MT4 [10]): Not Active
- solubility [2]: 141 µg/mL (≈ 193 µM)
- half-life [3]: 1.1 h
- CC50 [9]: 55 µM
- Cmax [11]: 250 nM
- pIC50 [5]: 7.55
- bioavailability [6]: 13%

Structure (SMILES): CC(C)[C@H](NC(=O)C1Cc2ccccc2CN1)C(=O)N[C@@H](Cc1ccccc1)C(O)[C@H](Cc1ccccc1)NC(=O)[C@H](NC(=O)C1Cc2ccccc2CN1)C(C)C (stereo partly specified)
- EC50 (MT4 [10]): Not Active
- CC50 [9]: 6.4 µM
- pIC50 [5]: 8.15
